Measured values as given in publication PMC11445516 (Nature Communications, 2024).

Tests used:
[1] = target: human placental alkaline phosphatase (Homo sapiens, UniProt P05187); assay: Hydrolysis in human placental alkaline phosphatase solution; format: in vitro ADME; details: human placental ALP 0.5 unit/mL, prodrug 100 μM, Tris pH 7.6, 37 °C
BxPC-3 xenograft = assay: Efficacy study in BxPC-3 pancreatic cancer xenograft mouse model; format: in vivo
How it was run: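 Female Foxn nu/nu mice (4 weeks old on arrival) received 3.5 × 10^6 BxPC-3 cells in 50:50 Cultrex BME:DMEM, injected subcutaneously into the right hind flank. At ~95 mm3 they were stratified into four groups of eight. […] Dosing ran 21 days, then 25 days of follow-up. Caliper volume, (W² × L)/2, and body weight were recorded biweekly. Analysis used a mixed model with Dunnett post hoc.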

[2] = through a range of pH's; cited from earlier work
[3] = previously measured; cited from earlier work

human placental alkaline phosphatase, sequence (P05187 23-535): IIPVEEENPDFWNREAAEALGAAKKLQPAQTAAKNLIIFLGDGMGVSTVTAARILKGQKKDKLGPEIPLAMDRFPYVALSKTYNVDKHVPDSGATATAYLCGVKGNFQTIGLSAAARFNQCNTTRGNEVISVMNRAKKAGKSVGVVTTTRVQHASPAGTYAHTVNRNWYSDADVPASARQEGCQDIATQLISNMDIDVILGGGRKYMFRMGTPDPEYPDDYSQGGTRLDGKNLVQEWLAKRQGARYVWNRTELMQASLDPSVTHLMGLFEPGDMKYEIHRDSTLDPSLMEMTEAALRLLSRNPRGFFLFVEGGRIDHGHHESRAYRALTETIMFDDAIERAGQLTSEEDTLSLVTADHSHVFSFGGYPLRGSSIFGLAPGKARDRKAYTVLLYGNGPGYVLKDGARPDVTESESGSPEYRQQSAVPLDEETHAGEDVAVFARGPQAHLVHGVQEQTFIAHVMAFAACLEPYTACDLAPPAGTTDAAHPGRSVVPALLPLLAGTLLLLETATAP

## CC(=O)O[C@H]1C(=O)[C@@]2(C)[C@H]([C@H](OC(=O)c3ccccc3)[C@]3(O)C[C@H](OC(=O)[C@H](OC(=O)OCc4cc(P(=O)(O)O)ccc4OP(=O)(O)O)[C@@H](NC(=O)c4ccccc4)c4ccccc4)C(C)=C1C3(C)C)[C@]1(OC(C)=O)CO[C@@H]1C[C@@H]2O [Compound 8vi, (3-((((((1S,2 R)-1-benzamido-3-(((2aR,4S,4aS,6 R,9S,11S,12S,12aR,12bS)-6,12b-diacetoxy-12-(benzoyloxy)-4,11-dihydroxy-4ª,8,13,13-tetramethyl−5-oxo-2ª,3,4,4ª,5,6,9,10,11,12,12ª,12b-dodecahydro-1H-7,11-methanocyclodeca[3,4]benzo[1,2-b]oxet-9-yl)oxy)-3-oxo-1-phenylpropan-2-yl)oxy)carbonyl)oxy)methyl)-4-(phosphonooxy)phenyl)phosphonic acid]
[1]
  Hydrolysis rate in ALP (drug formation rate): 1.44 pmol/min
BxPC-3 xenograft; 25 mg/kg PO QOD in saline, following the 21-day dosing period
  Tumor growth inhibition (TGI): –15%
BxPC-3 xenograft; 75 mg/kg PO QOD in saline, following the 25-day observation period
  Tumor growth inhibition (TGI): 84%
BxPC-3 xenograft; 25 and 75 mg/kg PO QOD, 21 days
  Toxicity during dosing: no appreciable toxicity

## CNC(=O)c1ccc(N2C(=S)N(c3ccc(C#N)c(C(F)(F)F)c3)C(=O)C2(C)C)cc1F [Enzalutamide, enzalutamide]
[2]
  Solubility in water: < 0.1 µg/mL

## CC(=O)O[C@H]1C(=O)[C@@]2(C)[C@H]([C@H](OC(=O)c3ccccc3)[C@]3(O)C[C@H](OC(=O)[C@H](OC(=O)OCc4cc(C(=O)O)ccc4OP(=O)(O)O)[C@@H](NC(=O)c4ccccc4)c4ccccc4)C(C)=C1C3(C)C)[C@]1(OC(C)=O)CO[C@@H]1C[C@@H]2O [Compound 8i, 3-((((((1S,2 R)-1-benzamido-3-(((2aR,4S,4aS,6 R,9S,11S,12S,12aR,12bS)-6,12b-diacetoxy-12-(benzoyloxy)-4,11-dihydroxy-4a,8,13,13-tetramethyl-5-oxo-2a,3,4,4a,5,6,9,10,11,12,12a,12b-dodecahydro-1H-7,11-methanocyclodeca[3,4]benzo[1,2-b]oxet-9-yl)oxy)-3-oxo-1-phenylpropan−2-yl)oxy)carbonyl)oxy)methyl)-4-(phosphonooxy)benzoic acid]
[1]
  Hydrolysis rate in ALP (drug formation rate): 2.13 pmol/min

## CC(=O)O[C@H]1C(=O)[C@@]2(C)[C@H]([C@H](OC(=O)c3ccccc3)[C@]3(O)C[C@H](OC(=O)[C@H](O)[C@@H](NC(=O)c4ccccc4)c4ccccc4)C(C)=C1C3(C)C)[C@]1(OC(C)=O)CO[C@@H]1C[C@@H]2O [Paclitaxel, paclitaxel, reference compound]
BxPC-3 xenograft; 12.5 mg/kg IV QWK in Cremophor EL, following the 21-day dosing period
  Tumor growth inhibition (TGI): 78%
BxPC-3 xenograft; 12.5 mg/kg IV QWK in Cremophor EL, following the 25-day observation period
  Tumor growth inhibition (TGI): 51%
[3]
  Oral bioavailability: < 6%
